# Published values pooled from the literature.
# Compare with care: the assays were run in different laboratories.
# UGT1A6: UDP-glucuronosyltransferase 1A6 (UGT1A6, Homo sapiens, UniProt P19224)
SMILES,tested on,assay,system,conditions,endpoint,result
OC(Cn1cncn1)(Cn1cncn1)c1ccc(F)cc1F,,haemolysis,human,"8 µg/mL, 1 h",haemolysis,4.52%
CCOc1ccccc1C=NNc1nc(-c2ccc(F)cc2)cs1,,haemolysis,human,"50 µM, 30 min, pH 7.4",haemolysis,16.8%
CCOP(=O)(OCC)[C@@H]1C[C@@H](n2cc(-c3ccccc3)nn2)ON1C (racemic),HeLa,cell growth or viability,,72 h,CC50,> 250 µM
C[C@@H](Cn1ccc(-c2ccc(C#N)c(Cl)c2)n1)NC(=O)c1cc([C@@H](C)O)[nH]n1,UGT1A6,"enzyme activity, inhibitor","human, liver microsomes",,IC50,> 100 µM
Fc1ccc(-c2csc(NN=Cc3cccs3)n2)cc1,,haemolysis,human,"100 µM, 30 min, pH 7.4",haemolysis,61.4%
CCCCCCCCCCCCCCCCOP(=O)([O-])OCC[N+](C)(C)C,HeLa,"cell growth or viability, XTT",,72 h,IC50,6.5 µM
Cc1cccc(F)c1N1CCC(N2Cc3cn(CC(C)(F)F)nc3N(Cc3ccccc3C(F)(F)F)C2=O)CC1,"Cytochrome P450 2B6 (CYP2B6, Homo sapiens, UniProt P20813)","enzyme activity, inhibitor","human, liver microsomes",,IC50,> 10 µM
CN(CCC(=O)O)C(=O)c1ccc2c(c1)CC[C@@H]1[C@@H]2CC[C@]2(C)C(c3cncc(F)c3)=CC[C@@H]12,UGT1A6,"enzyme activity, inhibitor",,,IC50,> 30 µM
CC(=O)c1cc(C(=O)N[C@@H](C)Cn2ccc(-c3ccc(C#N)c(Cl)c3)n2)[nH]n1,UGT1A6,"enzyme activity, inhibitor","human, liver microsomes",,IC50,> 50 µM
Oc1ccc(Cl)cc1C=NNc1nc(-c2ccc(F)cc2)cs1,,haemolysis,human,"100 µM, 30 min, pH 7.4",haemolysis,52.5%
Cc1ccn2c(C(=O)N3CCN(Cc4cn(-c5cccc([N+](=O)[O-])c5)nn4)CC3)c(C)nc2c1,HeLa,"cell growth or viability, resazurin",,,CC50,> 100 µM
C[C@@H]1[C@H](O)[C@@H](C)/C=C/C=C/C=C/C=C/C=C/C=C/C=C/[C@H](O[C@@H]2O[C@H](C)[C@@H](O)[C@H](N)[C@@H]2O)C[C@@H]2O[C@](O)(C[C@@H](O)C[C@@H](O)[C@H](O)CC[C@@H](O)C[C@@H](O)CC(=O)O[C@H]1C)C[C@H](O)[C@H]2C(=O)O,,haemolysis,human,"0.5 µg/mL, 1 h",haemolysis,3.73%
Fc1ccc(-c2csc(NN=Cc3ccccc3C(F)(F)F)n2)cc1,,haemolysis,human,"10 µM, 30 min, pH 7.4",haemolysis,4.43%
Cc1nc2ccc(Cl)cn2c1C(=O)N1CCN(CCn2cc(-c3ccc(C(C)(C)C)cc3)nn2)CC1,HeLa,"cell growth or viability, resazurin",,,CC50,> 100 µM
CCOP(=O)(OCC)[C@@H]1C[C@@H](n2cc(C(=O)OC)nn2)ON1C (relative stereo),HEL,cell growth or viability,,72 h,CC50,> 100 µM
CC(CCc1ccccc1)=NNc1nc(-c2ccc(F)cc2)cs1,,haemolysis,human,"50 µM, 30 min, pH 7.4",haemolysis,8.38%
COc1cccc(-n2cc(CN3CCN(C(=O)c4c(C)nc5cc(C)ccn45)CC3)nn2)c1,HeLa,"cell growth or viability, resazurin",,,CC50,> 100 µM
COc1ccc(S(=O)(=O)Nc2c(C(=O)Nc3c(C(=O)O)cc(OC)c(OC)c3OC)cc(OC)c(OC)c2OC)cc1,HeLa,"cell growth or viability, XTT",,72 h,IC50,95 µM
COc1c(F)cccc1C=NNc1nc(-c2ccc(F)cc2)cs1,,haemolysis,human,"100 µM, 30 min, pH 7.4",haemolysis,36.6%
Cc1ccn2c(C(=O)N3CCN(Cc4cn(-c5ccc(C(F)(F)F)cc5)nn4)CC3)c(C)nc2c1,HeLa,"cell growth or viability, resazurin",,,CC50,> 100 µM
CC(=NNc1nc(-c2ccc(F)cc2)cs1)c1cccc(Br)c1,,haemolysis,human,"10 µM, 30 min, pH 7.4",haemolysis,0%
CCCc1cn(CCN2CCN(C(=O)c3c(C)nc4cc(C)ccn34)CC2)nn1,HeLa,"cell growth or viability, resazurin",,,CC50,> 100 µM
CCOP(=O)(OCC)[C@@H]1C[C@@H](n2cc(Cn3cc(C)c(=O)[nH]c3=O)nn2)ON1C (racemic),HeLa,cell growth or viability,,72 h,CC50,> 250 µM
Cc1ccn2c(C(=O)N3CCN(CCn4cc(C5CC5)nn4)CC3)c(C)nc2c1,HeLa,"cell growth or viability, resazurin",,,CC50,> 100 µM
CCOP(=O)(OCC)[C@@H]1C[C@H](n2cc(Cn3ccc(=O)[nH]c3=O)nn2)ON1C (racemic),HeLa,cell growth or viability,,72 h,CC50,> 250 µM
CCc1ccc(-n2cc(CN3CCN(C(=O)c4c(C)nc5cc(C)ccn45)CC3)nn2)cc1,HeLa,"cell growth or viability, resazurin",,,CC50,> 100 µM
CCOP(=O)(OCC)[C@@H]1C[C@H](n2cc(Cn3ccc(NC(C)=O)nc3=O)nn2)ON1C (racemic),HEL,cell growth or viability,,72 h,CC50,> 100 µM
Fc1ccc(-c2csc(NN=Cc3ccc(C(F)(F)F)cc3)n2)cc1,,haemolysis,human,"100 µM, 30 min, pH 7.4",haemolysis,41%
CCc1ccc(-n2cc(CN3CCN(C(=O)c4c(C)nc5ccc(Cl)cn45)CC3)nn2)cc1,HeLa,"cell growth or viability, resazurin",,,CC50,58.1 µM
